A selection: hits, their analogues and other compounds. The true share with any hit is near 4.1%.
SMARCA2 activ – SMARCA2 function activation, primary screen; MG213 cells, MMTV-luciferase reporter, dexamethasone, overnight; 1% of 370,000 active; activation, % at 9.1 µM; in the data active means activation above about 7.8%;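 further: 0% = vehicle wells and 100% = reference activator wells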
ATG4B inh – ATG4B (human) cysteine protease inhibition; Q9Y4P1; ATG4B cleavage of LC3-PLA2, NBD-HPC fluorescence, 1 h; inhibition, % at 8.33 µM; 0.51% of 340,000 active; AID 504462; in the data active means inhibition above about 40%
Target sequence (Q9Y4P1 whole entry, looked up): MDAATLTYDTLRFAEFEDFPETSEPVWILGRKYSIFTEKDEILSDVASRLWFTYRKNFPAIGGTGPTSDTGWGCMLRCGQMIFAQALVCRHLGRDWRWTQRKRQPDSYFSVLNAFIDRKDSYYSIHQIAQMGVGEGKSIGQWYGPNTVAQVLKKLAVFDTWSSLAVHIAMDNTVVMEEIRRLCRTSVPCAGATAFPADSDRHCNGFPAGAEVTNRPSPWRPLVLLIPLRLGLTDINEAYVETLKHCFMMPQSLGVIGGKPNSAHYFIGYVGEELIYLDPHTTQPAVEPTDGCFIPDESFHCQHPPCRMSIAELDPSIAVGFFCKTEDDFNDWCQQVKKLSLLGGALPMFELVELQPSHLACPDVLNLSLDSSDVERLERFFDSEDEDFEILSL
MC4R antagonist – antagonists of human melanocortin 4 receptor (MC4R); 0.48% of 360,000 active; P32245; inhibition, % at 6.5 µM; MC4R-expressing cells, MTII-stimulated cAMP, LANCE TR-FRET; AID 540295;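 active means inhibition above its plate's cutoff, the mean of tested wells on that plate plus 3 SD, cut at about 29% in these data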;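 further: 0% = Melanotan II alone and 100% = Melanotan II plus saturating MCL0020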
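Assay system: U2OS-MC4R stable cell line; Also added: Melanotan II; Technique: Eu-cAMP/anti-cAMP TR-FRET, emission 671 nm; Times: 30-min compound, 1-h challenge, 1-h detection, room temperature.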
MPTP block – inhibitors of mitochondrial permeability transition pore | isolated mouse mitochondria, Ca2+ swelling absorbance, 30 min | inhibition, % at 10 µM | 1.4% of 360,000 active | AID 602449;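 active means inhibition of 50% or more, scaled per plate between neutral and stimulator controls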;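 further: 0% = DMSO wells given calcium and 100% = 1 mM EGTA wells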
MC4R barr agon – human MC4R agonism via beta-arrestin; P32245; U2OS MC4R beta-arrestin complementation, luminescence; percent of melanotan II response, DMSO zero; activation, % at 8.9 µM; 0.98% of 360,000 active;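 active means activation above a per-plate cutoff, the mean activation of sample wells on that plate plus 3 SD, cut at about 8% in these data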
* hit, by the source's call; / = no result shown.

SMILES	SMARCA2 activ	ATG4B inh	MC4R antagonist	MPTP block	MC4R barr agon
CC12CCC(=O)C=C1CCC1C2C(=O)CC2(C)C1CCC2(O)C(=O)CO (stereo not given)	2.4	0.8	7.3	-1.3	1.9
COC(=O)C1=C(C)N(Cc2ccccc2)C(=NCCc2c[nH]c3ccccc23)N[C@H]1c1cccc(C(F)(F)F)c1	/	-14.2	11.3	1.5	33.2*
CCN(CC(=O)Nc1ccc(NC(C)=O)cc1)C(=O)/C=C/c1cn(-c2ccccc2)nc1-c1ccc(F)cc1	0.3	-7.2	0.6	0.6	8.4*
COc1ccccc1OCCOc1ccc(/C=C2/C(=N)N3OC(C)=CC3=NC2=O)cc1OC	-0.1	1.9	11.8	1.0	18.8*
O=C(CCl)N=c1sccn1Cc1ccccc1Cl	-12.7	4.6	8.2	1.1	24.1*
O=C1N/C(=C/c2ccc(N3CCCC3)cc2)C(=O)N1c1ccccc1	1.2	10.4	-11.6	1.9	8.5*
O=C(CCc1nnc(CCCc2ccccc2)o1)NCCc1ccco1	7.8*	2.2	-5.8	2.4	-3.2
CCCCNc1c(-c2ccc(SC3CCCCC3)cc2)nc2ccccn12	7.9*	14.7	6.0	1.6	1.5
CCc1nc(NCCC(C)C)c2nnn(Cc3ccccc3)c2n1	-0.7	1.5	5.2	0.5	8.9*
O=S1(=O)c2ccc(Br)cc2OC[C@@H](c2ccccc2)N1Cc1cn(CCC2OCCCO2)nn1	-2.9	/	/	/	/
Cc1ccc(OCC(=O)NN=C2c3ccccc3-c3ccccc32)cc1	3.3	-2.1	-4.2	1.8	8.6*
CN1CCCN(C(=O)C2CCCN(C(=O)c3ccc4c(c3)NC(=O)CS4)C2)CC1 (stereo not given)	2.4	/	/	/	/
COC(=O)[C@]12C[C@H](CC(=O)NCC34CC5CC(CC(C5)C3)C4)C(=O)N(CCC3=CCCCC3)C1=C[C@H](C1CCCC1)O[C@@H]2C	-1.2	/	/	/	/
CCOC(=O)CC[C@H]1CC[C@]2(CCCN(C(=O)c3cccnc3)C2)O1	-1.9	/	/	/	/
O=C(CSc1ncnc2c1oc1ccccc12)Nc1nc2ccccc2s1	-5.1	1.9	7.7	2.6	8.6*
Cc1ccc(-n2c(CCc3ccccc3)nnc2SCC(=O)NCc2ccccc2)cc1C	-2.7	3.5	3.2	1.9	2.4
CC(C)CC(NC(=O)OCc1ccccc1)C(=O)NCC(=O)NCC(=O)OCc1ccccc1 (stereo not given)	-2.0	/	/	/	/
CCOc1ccccc1NS(=O)(=O)c1ccc(OC)c(OC)c1	-1.6	-4.6	12.9	2.1	0.6
CC(C)Oc1ccc2c(c1)OC(c1ccccc1)(C(F)(F)F)NC2=O (stereo not given)	6.5	8.4	2.7	-0.5	8.5*
CC1=N/C(=C\c2ccc([N+](=O)[O-])cc2)C(=O)N1c1ccc(C)c(Cl)c1	-4.2	/	/	/	/
CCOC(=O)COc1ccc(S(=O)(=O)NCc2ccco2)cc1	-2.6	-0.3	-0.4	-1.6	0.3
COC(=O)c1sc(N2C(=O)C(O)=C(C(=O)c3ccc(C)o3)C2c2ccc([N+](=O)[O-])cc2)nc1C (stereo not given)	-1.1	4.8	-3.0	-0.4	-4.3
CC(=O)c1cccc(NC(=O)/C=C/c2ccc([N+](=O)[O-])s2)c1	4.2	-21.4	-2.5	4.5	-2.1
O=C(Nc1ccccc1)Nc1ccccn1	5.3	-8.9	20.4	15.7	-1.5
Cc1ccc(S(=O)(=O)NC(C)(C)CN2CCC(Cc3ccccc3)CC2)cc1	0.3	3.1	15.5	7.9	8.4*
SMILES	SMARCA2 activ	ATG4B inh	MC4R antagonist	MPTP block	MC4R barr agon
NC(=O)CC(NC(=O)c1ccc(Br)cc1)c1ccc(NCc2ccc(F)cc2)c([N+](=O)[O-])c1 (stereo not given)	0.6	-8.7	11.1	-1.6	1.8
Nc1nc(CCl)nc(Nc2ccc3ccccc3c2)n1	-13.4	-0.6	14.3	0.9	14.9*
Cc1cc(OCC(O)CNC(C)c2ccccc2)ccc1C(C)C (stereo not given)	-2.0	7.2	-0.1	6.8	9.2*
CCOC(=O)c1cnn(-c2ccccn2)c1N	7.9*	-2.1	2.3	-0.5	-0.8
COC(=O)C1CN(C2CC2)CCS(=O)(=O)N1Cc1cn(Cc2ccc(F)cc2)nn1 (stereo not given)	-1.0	/	/	/	/
Fc1ccc(N=c2ssnc2Cl)c(F)c1	1.0	-1.3	28.6*	-4.3	1.9
O=S(=O)(c1cc2ccccc2s1)n1c(CN2CCOCC2)nc2ccccc21	-6.7	/	/	/	/
CC1(C)C2CC=C(/C=N/NC(=S)Nc3cccnc3)C1C2 (stereo not given)	-0.8	-7.1	4.2	-0.5	-0.8

Screens: PubChem BioAssay, several laboratories
